Results: ChEMBL document CHEMBL5260822, “Structure-based design and synthesis of 2,4-diaminopyrimidines as EGFR L858R/T790M selective inhibitors for NSCLC” (Eur J Med Chem, 2017)

What was measured:
[1] = system: A-431; experiment: Antiproliferative activity against human A-431 cells harboring wild type EGFR assessed as inhibition of cell proliferation incubated for 72 hrs by sulforhodamine B colorimetric assay; format: functional, cell-based; conditions: A-431, 72 h
[2] = AUC (0 to infinity) in Sprague-Dawley rat at 10 mg/kg, po and measured after 24 hrs by LC-MS/MS analysis; format: ADME, organism-based; design: dose 10 mg/kg, time 24 hrs, route po; conditions: in vivo
Outline: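 Male Sprague–Dawley rats (190–220 g) dosed by oral gavage at 10 mg/kg in 5% DMSO / 95% HP-β-CD aqueous solution (20%); iv reference arm at 1 mg/kg. Blood sampled at 0.25, 0.5, 1, 2, 4, 6, 8 and 24 h, centrifuged (8000 × g, 6 min), and plasma quantified by LC–MS/MS.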

Structure (SMILES): C=CC(=O)Nc1cc(Nc2ncc(Br)c(Nc3ccc4ccn(C)c4c3)n2)c(OC)cc1N1CCN(C)CC1
- IC50 [1]: 1690 nM
- AUC [2]: 52.3 ng·h/mL
